CSC inhib: cancer stem cell inhibition; cancer stem cell-like cells viability, luminescence; inhibition, % at 7.5 µM; 1.1% of 300,000 active; AID 2717; in the data active means inhibition above about 75%; tested in HMLE shEcad cells
ANO1 activ: activators or potentiators of mouse TMEM16A chloride channel; 0.3% of 340,000 active; HEK293 TMEM16A/YFP-H148Q/I152L, iodide quench fluorescence; stronger effect = lower value; AID 623877; B-score at 10 µM;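 active means fluorescence-ratio B-score plate-corrected deviation score at least 3 library SD below zero, with starting fluorescence score within 5 deviations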;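 further: channel opened by trigger with iodide after compound preincubation; score built on the fluorescence ratio of max minus min over baseline; more negative score means more quench and so TMEM16A activation or potentiation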
Target sequence (Q8BHY3 whole entry, looked up): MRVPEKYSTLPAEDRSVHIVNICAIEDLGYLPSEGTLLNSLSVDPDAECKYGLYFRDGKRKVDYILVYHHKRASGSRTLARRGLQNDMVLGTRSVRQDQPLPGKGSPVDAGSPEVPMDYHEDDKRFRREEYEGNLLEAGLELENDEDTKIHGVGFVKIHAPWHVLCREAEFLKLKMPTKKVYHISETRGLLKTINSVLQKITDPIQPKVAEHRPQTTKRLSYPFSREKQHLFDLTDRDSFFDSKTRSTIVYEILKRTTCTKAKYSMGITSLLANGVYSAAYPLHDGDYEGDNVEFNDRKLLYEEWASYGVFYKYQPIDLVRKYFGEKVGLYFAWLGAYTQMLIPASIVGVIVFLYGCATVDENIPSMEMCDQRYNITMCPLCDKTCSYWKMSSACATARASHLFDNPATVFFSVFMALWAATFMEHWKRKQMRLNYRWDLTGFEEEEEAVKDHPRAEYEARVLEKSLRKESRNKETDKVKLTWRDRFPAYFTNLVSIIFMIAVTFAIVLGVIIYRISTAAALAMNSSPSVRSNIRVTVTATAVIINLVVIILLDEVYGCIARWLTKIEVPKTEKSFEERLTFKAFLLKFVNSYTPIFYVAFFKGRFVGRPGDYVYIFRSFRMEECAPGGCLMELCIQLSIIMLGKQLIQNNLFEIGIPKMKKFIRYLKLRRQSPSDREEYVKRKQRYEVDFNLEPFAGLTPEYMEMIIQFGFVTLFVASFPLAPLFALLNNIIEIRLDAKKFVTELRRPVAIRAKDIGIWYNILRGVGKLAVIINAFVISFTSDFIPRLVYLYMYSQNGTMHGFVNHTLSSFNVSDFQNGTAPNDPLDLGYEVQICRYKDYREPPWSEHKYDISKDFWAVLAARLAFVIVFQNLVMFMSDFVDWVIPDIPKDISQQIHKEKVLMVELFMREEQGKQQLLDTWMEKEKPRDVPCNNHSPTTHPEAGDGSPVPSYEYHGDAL
TMEM16A inh: inhibitors of mouse TMEM16A calcium-activated chloride channel. Q8BHY3. HEK293 TMEM16A/YFP iodide influx fluorescence, ionomycin. normalized B-score (activity score, 25-100; higher = stronger inhibition) at 10 µM. 1.2% of 310,000 active;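 active means ratio plate-corrected score three or more library SD toward inhibition, starting fluorescence score within five deviations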;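 further: score derived from kinetic fluorescence span divided by baseline fluorescence per well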
Beta apoptosis: beta cell apoptosis inhibition; AID 435005; protection from apoptosis, % (concentration not given with the values); 0.8% of 300,000 active; INS-1E cytokine-induced death, ATP luminescence, 48 h; percent of positive-control rescue, neutral wells zero;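 active means Every replicate reaches about 75%, or at least half do and their mean reaches it too, limit read from the data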;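 further: 0% = cytokine-treated negative control wells and 100% = positive control rescue; higher means more ATP so stronger rescue from cytokine killing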
MC4R antagonist: blocks human MC4R cAMP signaling. AID 540295. 0.48% of 360,000 active. inhibition, % at 6.5 µM. P32245. MC4R-expressing cells, MTII-stimulated cAMP, LANCE TR-FRET;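 active means inhibition above its plate's cutoff, the mean of tested wells on that plate plus 3 SD, cut at about 29% in these data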;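 further: 0% = Melanotan II alone and 100% = Melanotan II plus saturating MCL0020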
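Test system: U2OS cells stably expressing human melanocortin 4 receptor (MC4R); also added: Melanotan II challenge; compound: 6.5 µM single dose; timing: 30-min compound preincubation, 1-h Melanotan II challenge, 1-h detection, room temperature; signal: Eu-cAMP/anti-cAMP TR-FRET, emission 671 nm; repeats: one well per compound, no replicates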
MC4R barr agon: agonists of human melanocortin 4 receptor (MC4R) beta-arrestin. AID 540308. P32245. 0.98% of 360,000 active. activation, % at 8.9 µM. U2OS MC4R beta-arrestin complementation, luminescence; percent of melanotan II response, DMSO zero;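 active means activation above a per-plate cutoff, the mean activation of sample wells on that plate plus 3 SD, cut at about 8% in these data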
Active calls of the source: *; i = inactive; . = no result shown. An excerpt weighted towards active compounds, which were near 3.8% of everything screened.

SMILES	CSC inhib	ANO1 activ	TMEM16A inh	Beta apoptosis	MC4R antagonist	MC4R barr agon
Cc1ccc(C)c(-c2cc(C(=O)NNC(=S)NCC(C)C)c3ccccc3n2)c1	21	i	100*	28	-1	-3
Cc1nc(SCC(=O)N2CCOCC2)c2c(=O)n(C)c(=O)n(CC(C)C)c2n1	13	i	.	4	5	-2
O=c1[nH]c(CN2CCN(c3ccc(O)cc3)CC2)nc2scc(-c3ccc(Cl)cc3)c12	105*	i	i	8	-8	-2
CC(Sc1ccccc1)C(=O)N/N=C/c1ccccc1 (stereo unspecified)	-4	i	i	.	0	0
O=[N+]([O-])c1cc(/C=N/NC(=S)Nc2ccccc2Cl)ccc1Cl	84*	i	i	13	-11	-1
COC(=O)c1cc(Br)c(=O)n(CCc2ccccc2)c1	-3	i	i	6	-6	1
Cc1ccc(NC(=O)c2ccc3c(c2)C(=O)N(CC2CCCO2)C3=O)cc1C (stereo unspecified)	-13	i	i	0	-4	-1
CN[C@H]1C[C@H]2c3[nH]c4ccc(-c5cccc(C)c5)cc4c3CCN2C[C@H]1[C@H](C)O	.	.	.	.	3	2
CN1/C(=C/C(=S)NC(=O)C2CCC2)C(C)(C)c2ccccc21	8	i	i	59	-3	0
Cc1ccc(OCCCCCCN2CCNCC2)c(Br)c1	42	i	i	3	-3	1
CCC1(C)Cc2c(sc3nc(SC)n(Cc4ccccc4)c(=O)c23)CO1 (stereo unspecified)	96*	i	i	20	2	-1
O=S(=O)(Nc1ccccc1)C1CCCCC1	.	i	.	.	8	5
CCC(=O)NC(c1ccc(OC)c(OC)c1)c1cc(Cl)c2cccnc2c1O (stereo unspecified)	.	i	.	.	-4	0
CC(=O)N(Cc1c(C)nn(-c2ccccc2)c1Cl)c1ccc(Cl)cc1	-12	i	i	.	0	0
CC(C)CN1C(=S)SC(C)(C)C1n1oc(=O)n(-c2ccc(Cl)cc2)c1=O (stereo unspecified)	53	i	100*	-1	0	3
N#C/C(=C\c1ccc(OCc2cccc(C(=O)O)c2)cc1)C(=O)NCc1ccco1	24	i	i	-6	8	-1
CC(C)(C)OC(=O)NCc1ccc(NC(=O)c2nc[nH]c2C(=O)NCCCCCCNC(=O)c2[nH]cnc2C(=O)Nc2ccc(CNC(=O)OC(C)(C)C)cc2)cc1	5	i	.	7	-4	-1
COCCNC(=O)COC(=O)c1[nH]c(C)c(C(C)=O)c1C	-5	i	100*	-4	3	0
O=C(NCCN1CCN(c2ccccc2)CC1)Nc1ccc(Cl)cc1	25	i	i	0	5	9.2*
Nc1[nH]n(-c2ccccc2)c(=O)c1N=Nc1ccc2c(c1)OCO2	113*	i	i	15	-11	-2
Cc1cc(/C=C2/C(=N)N3C(=NC2=O)SN=C3S(C)(=O)=O)c(C)n1-c1ccc(F)cc1	6	i	i	3	12	-2
Oc1ccc(-c2nc3ccc4ccccc4c3c3c2CCC3)cc1O	109*	i	i	-3	13	2
COc1cccc(N2CCN(Cc3nc4scc(-c5ccccc5)c4c(=O)[nH]3)CC2)c1	82*	i	i	-4	-4	-3
CCCCn1ccnc1C(=O)c1cc(S(=O)(=O)N2CCOCC2)ccc1C	3	i	i	5	4	-2
CCCS(=O)(=O)c1c(S(=O)(=O)CCC)c2c(C)cccn2c1C(=O)N/N=C/c1cc(O)cc(O)c1	132*	i	i	65	1	-1
SMILES	CSC inhib	ANO1 activ	TMEM16A inh	Beta apoptosis	MC4R antagonist	MC4R barr agon
O=C(NC(NC(=S)Nc1ccc(Cl)cc1Cl)C(Cl)(Cl)Cl)c1cccc([N+](=O)[O-])c1 (stereo unspecified)	128*	i	100*	97*	-2	-1
C[C@@H]1CN([C@H](C)CO)C(=O)Cc2cc(NC(=O)Nc3ccccc3)ccc2O[C@@H]1CN(C)C(=O)Nc1ccc2c(c1)OCO2	18	i	.	-2	1	0
CC(C)(Oc1ccc(Cl)cc1)C(=O)NC1=NN(c2ccccc2)C(=O)C1	112*	i	i	-2	-6	6
CCOc1c(OC(C)=O)ccc(/C=C2\N=C(SCC)SC2=O)c1[N+](=O)[O-]	-13	i	100*	-4	9	-3
COc1ccc(-c2nc(-c3ccccn3)no2)cc1	88*	i	i	89*	0	-2
Cc1cc(C)n(-c2ccc(NC(=O)C3CCCCN3C(=O)c3ccc(C)s3)cc2)n1 (stereo unspecified)	-8	i	i	9	-2	2
Cc1cn([C@H]2C[C@H](O)[C@@H](CCC(=O)NC(c3ccccc3)c3ccccc3)O2)c(=O)[nH]c1=O	.	.	.	.	0	-3
O=C(N/N=C/c1ccc(O)cc1O)c1ccc(CN2C(=O)c3cccc4cccc2c34)cc1	3	i	i	93*	-3	-2
Cc1ccccc1CSCCNC(=S)Nc1ccccc1	-5	i	i	6	1	3
CSc1ccc(C2C(C(=O)c3ccco3)=C(O)C(=O)N2c2nnc(SC)s2)cc1 (stereo unspecified)	-12	i	i	-3	33*	-2
Cc1ccc(S(=O)(=O)N2CCC[C@H]2C(=O)OCC(=O)c2ccc3c(c2)NC(=O)CO3)cc1	-1	i	25*	-10	18	-2
C[C@H]1O[C@@H](O[C@H]2[C@@H](O)C[C@H](O[C@H]3[C@@H](O)C[C@H](O[C@H]4CC[C@@]5(C)[C@H](CC[C@@H]6[C@@H]5C[C@@H](O)[C@]5(C)[C@@H](C7=CC(=O)OC7)CC[C@]65O)C4)O[C@@H]3C)O[C@@H]2C)C[C@H](O)[C@@H]1O	100*	i	i	6	7	39*
Oc1ccccc1Nc1nc(NCC2CCCO2)c2ccccc2n1 (stereo unspecified)	-2	i	i	.	6	-2
COc1ccc(S(=O)(=O)NCc2ccc(C(=O)N3CCN(Cc4ccccc4)CC3)cc2)cc1	-9	i	i	-4	3	-3
Cc1cccc(-n2ncc3c(N4CCCc5ccccc54)ncnc32)c1	76*	i	i	2	-8	-1
CCCn1nc([N+](=O)[O-])c(C(C#N)c2nc3ccccc3s2)c(Cl)c1=O (stereo unspecified)	98*	i	100*	33	4	-5
CC1=C(C(=O)N2CCOCC2)CC(CC(=O)NC2CC2)C(=O)N1Cc1ccccc1 (stereo unspecified)	.	.	.	.	-4	1
OCCN1CCN(c2nc(NCc3ccco3)c3ccccc3n2)CC1	-11	i	i	-1	4	-1
CCOC(=O)C1(C)CCCN(C(=O)c2ccc(OC)c(OC)c2)C1 (stereo unspecified)	.	.	.	.	-6	1
